Experimental data published in ChEMBL document CHEMBL4622933, “Targeting the TS dimer interface in bifunctional Cryptosporidium hominis TS-DHFR from parasitic protozoa: Virtual screening identifies novel TS allosteric inhibitors” (Bioorg Med Chem Lett, 2020).
Activity calls are given as the source filed them. No cut-off for these calls is given here.

Tested on: Cryptosporidium hominis
Experiment: Inhibition of Cryptosporidium hominis thymidylate synthase assessed as H2F formation at 500 uM preincubated for 30 mins followed by addition of radiolabelled CH2H4F and dUMP by HPLC-coupled flow scintillation analysis relative to control
Settings: not given
Procedure, shortened: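 Bifunctional C. hominis TS-DHFR is preincubated with compound for 30 min, then dUMP and radiolabelled CH2H4F are added to start the reaction. TS turnover of CH2H4F to H2F is followed by HPLC with radioactivity flow detection, and results are expressed as % inhibition.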

inhibition	SMILES
7%	OC(CNCc1ccc2c(c1)OCO2)COc1ccc(F)cc1 (centres undefined)
26%	OC(CNCc1ccc2c(c1)OCO2)COc1ccc(Br)cc1 (centres undefined)
20%	COc1cc(C(C)=O)ccc1OCC(O)CNCc1ccc2c(c1)OCO2 (centres undefined)
55%	Cc1ccc(OCC(O)CNCc2ccc3c(c2)OCO3)cc1C (centres undefined)
83%	Cc1cc(Cl)cc(Br)c1OCC(O)CNCc1ccc2c(c1)OCO2 (centres undefined)
83%	OC(CNCc1ccc2c(c1)OCO2)COc1ccc(Cl)c(Cl)c1 (centres undefined)
< 5%	COc1cc(C(=O)O)ccc1OCC(O)CNCc1ccc2c(c1)OCO2 (centres undefined)
< 5%	COc1ccccc1OCC(O)CNCc1ccc2c(c1)OCO2 (centres undefined)
55%	CC(=O)c1ccc(OCC(O)CNCc2ccc3c(c2)OCO3)cc1 (centres undefined)

Second part, the compound before the results:

SMILES	inhibition
COc1ccc(Cn2c(=O)c3[nH]cnc3n(-c3cccc([S+](C)[O-])c3)c2=O)cc1 (centres undefined)	< 5%
Cc1ccccc1-n1c(=O)n(Cc2ccc(C(=O)O)cc2)c(=O)c2[nH]cnc21	< 5%
CCCCNC1N=C(c2ccccc2)c2ccccc2N(C)C1=O (centres undefined)	15%
COc1cc(NC(=O)NCc2cccnc2)cc(C(F)(F)F)c1	46%
CC(C)(CC(=O)O)CC(=O)NCc1c(Cl)cccc1Oc1ccccc1	inactive
OC(CNCc1ccc2c(c1)OCO2)COc1ccc(-c2ccccc2)cc1 (centres undefined)	87%
OC(CNCc1ccc2c(c1)OCO2)CSc1ccccc1 (centres undefined)	34%
OC(CNCc1ccc2c(c1)OCO2)CSc1cccs1 (centres undefined)	43%
Cc1ccc(C)c(OCC(O)CNCc2ccc3c(c2)OCO3)c1C (centres undefined)	48%
O=C(O)CCC(=O)Nc1ccc(S(=O)(=O)Nc2ccc(C(F)(F)F)cc2)cc1	inactive
OC(CNCc1ccc2c(c1)OCO2)COc1ccc(-c2csnn2)cc1 (centres undefined)	76%
CCOC(=O)CNC(=O)CSc1nc2ccccc2c(=O)[nH]1	inactive

Tested on: Cryptosporidium hominis
Experiment: Inhibition of Cryptosporidium hominis dihydrofolate reductase assessed as H4F formation at 500 uM preincubated for 30 mins followed by addition of radiolabelled H2F and dUMP by HPLC-coupled flow scintillation analysis relative to control
Settings: not given
Procedure, shortened: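 DHFR activity of bifunctional C. hominis TS-DHFR uses a radiometric assay. Conversion of radiolabelled H2F to H4F is followed by HPLC, and % inhibition is reported. The assay is run as a counter-screen for compound aggregation and nonspecific effects.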

inhibition	SMILES
19%	Cc1cc(Cl)cc(Br)c1OCC(O)CNCc1ccc2c(c1)OCO2 (centres undefined)
60%	OC(CNCc1ccc2c(c1)OCO2)COc1ccc(Cl)c(Cl)c1 (centres undefined)

Continued, compound first:

SMILES	inhibition
OC(CNCc1ccc2c(c1)OCO2)COc1ccc(-c2ccccc2)cc1 (centres undefined)	26%
OC(CNCc1ccc2c(c1)OCO2)COc1ccc(-c2csnn2)cc1 (centres undefined)	6%

Tested on: not listed separately
Experiment: Inhibition of Cryptosporidium hominis thymidylate synthase assessed as H2F formation preincubated for 30 mins followed by addition of radiolabelled CH2H4F and active dUMP by HPLC-coupled flow scintillation analysis
Settings: not given

IC50	SMILES
304 µM	Cc1cc(Cl)cc(Br)c1OCC(O)CNCc1ccc2c(c1)OCO2 (centres undefined)

Biological target: Thymidylate synthase (TS) (Homo sapiens, UniProt P04818)
Experiment: Inhibition of human TS at 500 uM relative to control
Settings: human thymidylate synthase enzyme (single protein)
Procedure, shortened: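 Human TS enzyme is incubated with compound in the absence of dUMP, then TS activity is measured.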

Chain of Thymidylate synthase (TS) (P04818 whole entry): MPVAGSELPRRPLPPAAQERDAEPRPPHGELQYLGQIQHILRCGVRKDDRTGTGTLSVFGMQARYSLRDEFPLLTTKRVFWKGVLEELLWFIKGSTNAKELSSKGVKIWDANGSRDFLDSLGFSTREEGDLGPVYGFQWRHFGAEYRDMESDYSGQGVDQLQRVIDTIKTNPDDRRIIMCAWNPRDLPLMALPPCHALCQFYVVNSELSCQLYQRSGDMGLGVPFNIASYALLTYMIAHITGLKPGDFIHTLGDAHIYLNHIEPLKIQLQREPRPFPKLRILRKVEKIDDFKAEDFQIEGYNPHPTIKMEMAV

inhibition at 500 µM	SMILES
50%	Cc1cc(Cl)cc(Br)c1OCC(O)CNCc1ccc2c(c1)OCO2 (centres undefined)

Tested on: not listed separately
Experiment: Inhibition of Cryptosporidium hominis thymidylate synthase assessed as H2F formation preincubated for 30 mins followed by addition of radiolabelled CH2H4F and inactive dUMP by HPLC-coupled flow scintillation analysis
Settings: not given

IC50	SMILES
172 µM	Cc1cc(Cl)cc(Br)c1OCC(O)CNCc1ccc2c(c1)OCO2 (centres undefined)

Tested on: not listed separately
Experiment: Selectivity index, ratio of inhibition of human TS to inhibition of Cryptosporidium hominis thymidylate synthase-dihydrofolate reductase
Settings: not given

Ratio	SMILES
2	Cc1cc(Cl)cc(Br)c1OCC(O)CNCc1ccc2c(c1)OCO2 (centres undefined)
